Bioassay records as filed in PubChem BioAssay.
Sampled rows, rich in hits. Any-hit rate of the full collection: about 0.81%.
TNF death inh: blocks TNF-alpha induced death of Jurkat FADD-/- cells. activation (protection from cell death), % at 10 µM. Jurkat FADD-/- TNF necroptosis rescue, ATP luminescence, 24 h; 0 = TNF only, 100 = no-TNF cells. 220,000 compounds, 0.068% hits;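 active means activation, meaning protection from cell death, of at least 50% relative to plate controls; inactive means activation below 50%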;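 further: necroptosis triggered by 40 ng/mL TNF-alpha added together with compound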
L929 necroptosis: blocks zVAD induced death of L929 cells. 220,000 compounds, 0.38% hits. AID 1377. viability rescue, % at 10 µM. L929 zVAD necroptosis rescue, ATP luminescence, 24 h; with zVAD 60 µM;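 active means activation, scaled between plate controls, above about 75%, limit read from the data; inactive means activation under that limit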
SDO1 yeast rescue: compounds rescuing growth of sdo1-depleted yeast, bone marrow failure model. S. cerevisiae sdo1-depleted JHY4D growth rescue, OD600 30 h; stronger effect = higher value; pdr5 snq2 efflux-pump mutant strain. z-score at 10 µM. 140,000 compounds, 0.21% hits;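 active means z-score above 3 at both the 24 hr and the 30 hr optical density reads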
TNAP act hi DEA: activators of human TNAP at high phosphate acceptor concentration. P05186. purified TNAP, CDP-star luminescence, 1 M DEA, 30 min; stronger effect = higher value; 0 = EDTA background, 1 = DMSO-only activity. activation factor at 20 µM. 200,000 tested, under 10 active;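 active means activation factor at least 2 at 20 µM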
Target sequence (P05186 whole entry, looked up): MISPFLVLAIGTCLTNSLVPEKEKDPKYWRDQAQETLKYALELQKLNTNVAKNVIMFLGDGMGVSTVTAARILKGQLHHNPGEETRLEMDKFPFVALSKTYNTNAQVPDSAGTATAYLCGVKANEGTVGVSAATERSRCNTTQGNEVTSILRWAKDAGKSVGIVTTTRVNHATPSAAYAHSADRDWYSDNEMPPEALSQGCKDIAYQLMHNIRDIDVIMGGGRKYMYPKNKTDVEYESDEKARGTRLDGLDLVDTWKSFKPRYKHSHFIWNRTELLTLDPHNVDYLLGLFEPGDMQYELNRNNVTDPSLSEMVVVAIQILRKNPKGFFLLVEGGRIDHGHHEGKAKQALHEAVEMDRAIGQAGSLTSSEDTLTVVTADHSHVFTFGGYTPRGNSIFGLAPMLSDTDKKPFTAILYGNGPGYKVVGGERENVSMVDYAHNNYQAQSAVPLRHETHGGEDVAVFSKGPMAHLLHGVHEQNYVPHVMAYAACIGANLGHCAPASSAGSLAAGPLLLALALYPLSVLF
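Control set: EDTA negative control, DMSO positive control / Assay system: human TNAP / Quantity: TNAP 1/800 final / Evaluation: TNAP activation factor scaled between EDTA and DMSO control wells / Measured by: luminescent substrate turnover signal / Compound dosing: one dose, 20 µM / Times: 30 min enzyme reaction at room temperature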
TNAP inh noacc: blocks human TNAP activity with no phosphate acceptor present. P05186. purified TNAP, CDP-star luminescence, 30 min. inhibition, % at 20 µM. 200,000 compounds, 0.26% hits. AID 1012;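 active means tissue-nonspecific alkaline phosphatase inhibition above about 50% at 20 µM in the single-dose screen, limit read from the data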
TNAP inh hi DEA: TNAP (human) inhibition, high acceptor | P05186 | purified TNAP, CDP-star luminescence, 1 M DEA | inhibition, % at 20 µM | 200,000 compounds, 0.03% hits;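 active means over 50% inhibition of tissue-nonspecific alkaline phosphatase at 20 µM in the single-dose screen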
SDO1 rescue DR: SDO1-depleted yeast growth rescue confirmation; OD recovery (test concentration not listed); AID 949; shares compounds with SDO1 yeast rescue; S. cerevisiae JHY4D (SDO1-depleted) growth rescue, OD600, 30 h; stronger effect = higher value; efflux-deficient strain, SNQ2 and PDR5 mutated; 440 compounds, 44% hits;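 active means yeast growth recovered at 30 hours, either rising with dose fitted slope above 0.001 or with average optical density gain above 0.07, some results past the limit were not filed as active; inactive means growth falling with dose or no effect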
Large screens that a line does not name were inactive (follow-up assays come after a bar, where shown).

Cn1c(=O)[nH]c(=O)c2c1nc(N1CCCCCC1)n2CCCSc1nnnn1-c1ccccc1	none
Cc1cc(OCC(=O)Nc2nnc(C3CC3)s2)ccc1[N+](=O)[O-]	none (no result: SDO1 yeast rescue)
COc1ccc2cc3cc(C(=O)Nc4ccc5c(c4)OCCO5)oc3nc2c1	none | SDO1 rescue DR inactive
COc1cccc2c1OCC/C2=N\NC(=O)COc1ccc(C)cc1	none | SDO1 rescue DR inactive
CCOC(=O)C(NC(=O)OC(C)C)(Nc1nccs1)C(F)(F)F (stereo unspecified)	SDO1 yeast rescue 13 | SDO1 rescue DR 0.088
COc1ccc(C2c3c(oc4ccccc4c3=O)C(=O)N2CCCN2CCOCC2)cc1 (stereo unspecified)	none (no result: SDO1 yeast rescue, TNAP act hi DEA, TNAP inh noacc, TNAP inh hi DEA)
Cc1ncoc1C(=O)Nc1cccc(Cl)c1C	none
CCCc1nn(C)c(C(=O)Nc2ccc3ccccc3c2)c1Cl	SDO1 yeast rescue 4.1 | SDO1 rescue DR 0.096
Nc1c(Cl)ncnc1N/N=C/c1ccccn1	none
COc1ccc(-c2cc(=O)[nH][nH]2)cc1	none
Cn1c(SCC(=O)O)nnc1-c1ccc(NC(=O)c2ccc(Cl)c(Cl)c2)cc1	none (no result: SDO1 yeast rescue, TNAP act hi DEA, TNAP inh noacc, TNAP inh hi DEA)
O=C(NC(=S)NCC1CCCO1)c1ccc(Br)o1 (stereo unspecified)	none (no result: SDO1 yeast rescue)
O=C1OCC2OC(O)C(O)C(O)C2OC(=O)c2cc(O)c(O)c(O)c2-c2c(O)c(O)c3oc(=O)c4c(c(O)c(O)c5oc(=O)c2c3c54)-c2c1cc(O)c(O)c2O (stereo unspecified)	none (no result: SDO1 yeast rescue, TNAP act hi DEA, TNAP inh noacc, TNAP inh hi DEA)
CCOc1ccc(C2c3c(oc4ccccc4c3=O)C(=O)N2CCCN2CCOCC2)cc1OCC (stereo unspecified)	none | SDO1 rescue DR inactive
CCC(C)[C@@H](NC(=O)OC(C)(C)C)c1nnc(S(=O)(=O)Cc2cccc(C)c2)o1 (stereo partly specified)	SDO1 yeast rescue 5.6 | SDO1 rescue DR 0.11
COc1cccc(CN2C(=O)C3CCCN3c3ccc(S(=O)(=O)N4CCOCC4)cc32)c1 (stereo unspecified)	none
Cn1c(=O)[nH]c(=O)c2c1nc(N1CCCC1)n2CCCSc1nnnn1-c1ccccc1	none | SDO1 rescue DR inactive
O=C(CC1S/C(=N/N=C/c2c[nH]c3ccccc23)NC1=O)Nc1ccccc1 (stereo unspecified)	SDO1 yeast rescue 3.9 | SDO1 rescue DR 0.085
CCOC(=O)c1oc2ccccc2c1NC(=O)c1cccc(OC)c1OC	none | SDO1 rescue DR 0.095
COc1c(/C=N/Nc2ccc([N+](=O)[O-])cc2[N+](=O)[O-])c(C)nn1-c1ccccc1	none | SDO1 rescue DR inactive
O=C(COC(=O)/C=C/c1ccccc1[N+](=O)[O-])Nc1ccc(OC(F)F)cc1	SDO1 yeast rescue 11 | SDO1 rescue DR inactive
Cc1cc(C)c(NC(=O)c2cc(=O)c3ccccc3o2)c(C)c1	none
CCC(C)[C@H](NC(=O)NCCCN1CCOCC1)C(=O)OC (stereo partly specified)	SDO1 yeast rescue 5.6 | SDO1 rescue DR inactive
CC1=C(C(=O)NCc2ccc3c(c2)OCO3)C2(CCC(C)CC2)OC1=O (stereo unspecified)	none | SDO1 rescue DR inactive
Cc1ccccc1NC(=O)C1CCCN1/C=C/C(=O)C(F)(F)F (stereo unspecified)	none
Cc1nc2ncnn2c(C)c1CCC(=O)O	SDO1 yeast rescue 3.9 | SDO1 rescue DR 0.099
COC(=O)c1c(C)[nH]c(C(=O)/C=C/c2cccc(Cl)c2)c1C	SDO1 yeast rescue 11 | SDO1 rescue DR inactive
Cc1ncc(CO)c(/C=N/NC(=O)c2ccc(Br)cc2)c1O	none
CCN1CCN(c2oc(/C=C/c3ccccc3)nc2C#N)CC1	none (no result: SDO1 yeast rescue, TNAP act hi DEA, TNAP inh noacc, TNAP inh hi DEA)
Cc1cccc(NC(=O)C2(c3ccc([N+](=O)[O-])cc3)CCCC2)c1	SDO1 yeast rescue 6.5 | SDO1 rescue DR inactive
Nc1c(N2CCOCC2)cc(Cl)c2nonc12	SDO1 yeast rescue 6 | SDO1 rescue DR inactive
CCCN(CCC)CCNC(=O)C1c2ccccc2C(=O)N2CCc3ccccc3C12 (stereo unspecified)	none (no result: SDO1 yeast rescue)
CCSc1nc(-c2cccs2)nc2ccccc12	none (no result: SDO1 yeast rescue)
COC(=O)c1cc(-c2cccc(OC)c2)n[nH]1	none
COC(=O)C(NC(=O)c1ccccc1)(Nc1nccs1)C(F)(F)F (stereo unspecified)	none
O=[N+]([O-])c1cc(S(=O)(=O)N2CCCC2)ccc1N/N=C/c1cccs1	none | SDO1 rescue DR inactive
CCCCC(=O)NCc1ccc(Cl)cc1	none
CC1(/[N+]([O-])=C\c2ccccc2F)CCCCC1=O (stereo unspecified)	none (no result: SDO1 yeast rescue, TNAP act hi DEA, TNAP inh noacc, TNAP inh hi DEA)
CCN(C(=O)COC(=O)c1ccc(Br)o1)C1CCCCC1	none (no result: SDO1 yeast rescue)
Cc1cc(NC(=O)c2ccoc2C)no1	none
Cc1cc(NC(=O)c2cccs2)n(-c2ccccc2)n1	SDO1 yeast rescue 3.5 | SDO1 rescue DR 0.083
N#CCCN(Cc1ccccc1)C(=O)Nc1ccc(F)cc1	none (no result: SDO1 yeast rescue, TNAP act hi DEA, TNAP inh noacc, TNAP inh hi DEA)
Cc1c(Cl)cccc1NC(=O)c1ccc(-n2ccnc2)nc1	SDO1 yeast rescue 3.5 | SDO1 rescue DR inactive
CCC(CC)C1C(C#N)=C(N)Oc2n[nH]c(C)c21 (stereo unspecified)	none
Cc1cc(C)nc(NS(=O)(=O)c2ccc(NC(=O)C3(c4ccc([N+](=O)[O-])cc4)CCCC3)cc2)n1	none
Cc1nn(-c2ccccn2)c2c1C(c1c(F)cccc1Cl)C1=C(N2)c2ccccc2C1=O (stereo unspecified)	none
O=C1NC2CCCCC2NC1CC(=O)N1CCN(c2ccccc2)CC1 (stereo unspecified)	none (no result: SDO1 yeast rescue, TNAP act hi DEA, TNAP inh noacc, TNAP inh hi DEA)
COC(=O)c1ccc(C2c3c(oc4ccc(F)cc4c3=O)C(=O)N2CCO)cc1 (stereo unspecified)	none | SDO1 rescue DR inactive
O=C(CSc1nc(-c2ccccc2)cs1)NC(=O)NCc1ccco1	none
CC(C)c1[nH]nc2c1C(C1C=CCCC1)C(C#N)=C(N)O2 (stereo unspecified)	none (no result: SDO1 yeast rescue, TNAP act hi DEA, TNAP inh noacc, TNAP inh hi DEA)
CCC(=O)OCCn1c(=O)c2cc3c(=O)n(CCOC(=O)CC)c(=O)c3cc2c1=O	none | SDO1 rescue DR 0.083
CCOc1ncccc1C(=O)OCC(=O)Nc1ccc(-c2nc3ccc(C)cc3s2)cc1	none (no result: L929 necroptosis) | SDO1 rescue DR inactive
CCSc1ncc(Cl)c(C(=O)Nc2sc3c(c2C(=O)NCc2cccnc2)CCCC3)n1	none | SDO1 rescue DR 0.072
CCOC(=O)C1CCCN(C(=O)Nc2cccc(Cl)c2)C1 (stereo unspecified)	none | SDO1 rescue DR inactive
O=[N+]([O-])c1cc(S(=O)(=O)N2CCCC2)ccc1N/N=C/c1ccncc1	none (no result: L929 necroptosis) | SDO1 rescue DR inactive
